# Assays:
# [1] = Dissociation constant, pKa of the compound in 0.01 M potassium hydrogen phthalate; format: physicochemical
# How it was run: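 pKa by potentiometric titration with 0.01 M potassium hydrogen phthalate in a thermostated vessel, stirred, under nitrogen bubbling, using glass and calomel electrodes. pKa is the mean pH at half-neutralization from four titrations. Endpoints were taken from parallel tangents on either side of the inflection.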
# Heart [2] = assay: Antiarrhythmic activity in Hartley guinea pig atria assessed as change in spontaneous rate at 73.4 uM/l after 5 mins; format: functional, Cavia porcellus
# How it was run: (§1)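 Spontaneously beating isolated atria held under initial tension; bath fluid changed every 10 min; stabilised about 1 h. Maximum driving rate found with 1-ms square pulses at 50% above threshold voltage, 10 s every 30 s; the frequency just before failure of following is the MDR. Control is the mean of two determinations. Spontaneous rate recorded by tachograph. Values are % change from control at peak response, generally 5–30 min.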
# Mus musculus [3] = assay: Toxicity in ip dosed Swiss-Webster albino mouse; format: organism-based; details: in vivo
# Heart [4] = assay: Antiarrhythmic activity in Hartley guinea pig atria assessed as change in maximum driving rate at 73.4 uM/l after 5 mins; format: functional, Cavia porcellus; how it was run: as §1
# Homo sapiens [5] = organism: Homo sapiens; assay: Drug absorption in buccal cavity in human at pH 9.3 after 5 mins by UV spectrometry; format: ADME, organism-based; details: in vivo, other, pH 9.3, 5 min
# How it was run: (§2)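 3 mg compound in 25 ml buffer (0.1 M phosphate pH 5.50 or 7.50; tetraborate pH 9.30) swished in the mouth for 5 min, expelled, and combined with a 10 ml water rinse. Made up to 50 ml; aliquot basified to pH 10 and ether-extracted, then back-extracted into 0.1 N HCl. UV absorbance read at λmax against Beer's law plots; the unrecovered fraction is taken as % absorbed. One to three subjects.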
# Homo sapiens [6] = organism: Homo sapiens; assay: Drug absorption in buccal cavity in human at pH 7.50 after 5 mins by UV spectrometry; format: ADME, organism-based; details: in vivo, other, pH 7.5, 5 min; how it was run: as §2
# Mus musculus [7] = assay: Antiarrhythmic activity in ip dosed Swiss-Webster albino mouse assessed as prevention of chloroform-induced ventricular fibrillation; format: functional, Heart
# [8] = Therapeutic index, ratio of LD50 for toxicity to ED50 for antiarrhythmic activity in ip dosed Swiss-Webster albino mouse; format: organism-based, Heart; details: in vivo, read-out: Ratio LD50/ED50
# Homo sapiens [9] = organism: Homo sapiens; assay: Drug absorption in buccal cavity in human at pH 5.50 after 5 mins by UV spectrometry; format: ADME, organism-based; details: in vivo, other, pH 5.5, 5 min; how it was run: as §2
# Heart [10] = assay: Antiarrhythmic activity in Hartley guinea pig atria assessed as change in maximum driving rate at 66.1 uM/l after 5 mins; format: functional, Cavia porcellus; how it was run: as §1
# Heart [11] = assay: Antiarrhythmic activity in Hartley guinea pig atria assessed as change in spontaneous rate at 66.1 uM/l after 5 mins; format: functional, Cavia porcellus; how it was run: as §1
# Heart [12] = assay: Antiarrhythmic activity in Hartley guinea pig atria assessed as change in spontaneous rate at 60.2 uM/l after 5 mins; format: functional, Cavia porcellus; how it was run: as §1
# Heart [13] = assay: Antiarrhythmic activity in Hartley guinea pig atria assessed as change in maximum driving rate at 60.2 uM/l after 5 mins; format: functional, Cavia porcellus; how it was run: as §1
# Heart [14] = assay: Antiarrhythmic activity in Hartley guinea pig atria assessed as change in maximum driving rate at 55.2 uM/l after 5 mins; format: functional, Cavia porcellus; how it was run: as §1
# Heart [15] = assay: Antiarrhythmic activity in Hartley guinea pig atria assessed as change in spontaneous rate at 55.2 uM/l after 5 mins; format: functional, Cavia porcellus; how it was run: as §1
# Heart [16] = assay: Antiarrhythmic activity in Hartley guinea pig atria assessed as change in maximum driving rate at 65.2 uM/l after 5 mins; format: functional, Cavia porcellus; how it was run: as §1
# Heart [17] = assay: Antiarrhythmic activity in Hartley guinea pig atria assessed as change in spontaneous rate at 65.2 uM/l after 5 mins; format: functional, Cavia porcellus; how it was run: as §1
# Heart [18] = assay: Antiarrhythmic activity in Hartley guinea pig atria assessed as change in spontaneous rate at 58.6 uM/l after 5 mins; format: functional, Cavia porcellus; how it was run: as §1
# Heart [19] = assay: Antiarrhythmic activity in Hartley guinea pig atria assessed as change in maximum driving rate at 58.6 uM/l after 5 mins; format: functional, Cavia porcellus; how it was run: as §1
# Heart [20] = assay: Antiarrhythmic activity in Hartley guinea pig atria assessed as change in maximum driving rate at 55.0 uM/l after 5 mins; format: functional, Cavia porcellus; how it was run: as §1
# Homo sapiens [21] = assay: Toxicity in human assessed as numbness at 5 x 10' -5 M administered topically to buccal cavity measured up to 15 to 20 mins; format: organism-based; details: in vivo, topical_or_ocular, 50 µM
# Heart [22] = assay: Antiarrhythmic activity in Hartley guinea pig atria assessed as change in spontaneous rate at 55.0 uM/l after 5 mins; format: functional, Cavia porcellus; how it was run: as §1
# Heart [23] = assay: Antiarrhythmic activity in Hartley guinea pig atria assessed as change in spontaneous rate at 32.5 uM/l after 5 mins; format: functional, Cavia porcellus; how it was run: as §1
# Heart [24] = assay: Antiarrhythmic activity in Hartley guinea pig atria assessed as change in maximum driving rate at 65.0 uM/l after 5 mins; format: functional, Cavia porcellus; how it was run: as §1
# Heart [25] = assay: Antiarrhythmic activity in Hartley guinea pig atria assessed as reversible decrease in maximum driving rate compound treated for 5 mins measured up to 2 hrs post washout; format: functional, tissue-based; details: Cavia porcellus
# How it was run: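 After compound exposure the bath was washed out. Two MDR determinations were made every 15 min for up to 2 h to follow reversibility and recovery toward control. Bath fluid was changed every 10 min.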
# Heart [26] = assay: Antiarrhythmic activity in Hartley guinea pig atria assessed as change in spontaneous rate at 65.0 uM/l after 5 mins; format: functional, Cavia porcellus; how it was run: as §1
# Heart [27] = assay: Antiarrhythmic activity in Hartley guinea pig atria assessed as change in maximum driving rate at 32.5 uM/l after 5 mins; format: functional, Cavia porcellus; how it was run: as §1
# Heart [28] = assay: Antiarrhythmic activity in Hartley guinea pig atria assessed as change in spontaneous rate at 30.8 uM/l after 5 mins; format: functional, Cavia porcellus; how it was run: as §1
# Heart [29] = assay: Antiarrhythmic activity in Hartley guinea pig atria assessed as change in maximum driving rate at 30.8 uM/l after 5 mins; format: functional, Cavia porcellus; how it was run: as §1
# Heart [30] = assay: Antiarrhythmic activity in Hartley guinea pig atria assessed as change in maximum driving rate at 61.6 uM/l after 5 mins; format: functional, Cavia porcellus; how it was run: as §1
# Heart [31] = assay: Antiarrhythmic activity in Hartley guinea pig atria assessed as change in maximum driving rate at 15.4 uM/l after 5 mins; format: functional, Cavia porcellus; how it was run: as §1
# Heart [32] = assay: Antiarrhythmic activity in Hartley guinea pig atria assessed as change in spontaneous rate at 61.6 uM/l after 5 mins; format: functional, Cavia porcellus; how it was run: as §1
# Heart [33] = assay: Antiarrhythmic activity in Hartley guinea pig atria assessed as change in spontaneous rate at 15.4 uM/l after 5 mins; format: functional, Cavia porcellus; how it was run: as §1
SMILES,pKa [1],LD50 (Mus musculus [3]),Drug absorption (Homo sapiens [5]) [%],Drug absorption (Homo sapiens [6]) [%],ED50 (Mus musculus [7]) [µmol/kg],selectivity ratio [8],Drug absorption (Homo sapiens [9]) [%],further results
CN1CC[C@H]2CCC[C@@H](NC(=O)c3ccccc3)[C@H]2C1 (mixture of isomers),9.18,1430,40.6,16,242,5.9,9.3,Activity (Heart [2]): -7.2%; Activity (Heart [4]): -15.1%
CN1CC[C@H]2CCC[C@@H](NC(=O)c3ccccc3)[C@@H]2C1 (mixture of isomers),8.99,1450,42.9,15.9,246,5.9,11.1,Activity (Heart [2]): -19.3%; Activity (Heart [4]): -17.6%
COc1ccccc1C(=O)N[C@@H]1CCC[C@@H]2CCN(C)C[C@@H]21 (mixture of isomers),9.11,847,35.1,5.3,116,7.3,1.2,Activity (Heart [10]): -23.2%; Activity (Heart [11]): -25.5%
COc1ccccc1C(=O)N[C@@H]1CCC[C@@H]2CCN(C)C[C@H]21 (mixture of isomers),8.81,761,41.2,12.8,175,4.3,5.2,Activity (Heart [10]): -19.8%; Activity (Heart [11]): -25%
COc1ccc(C(=O)N[C@@H]2CCC[C@@H]3CCN(C)C[C@@H]32)cc1 (mixture of isomers),9.19,1560,30.6,7,268,5.8,4.7,Activity (Heart [10]): -15.1%; Activity (Heart [11]): -44.2%
COc1ccc(C(=O)N[C@@H]2CCC[C@@H]3CCN(C)C[C@H]32)cc1 (mixture of isomers),,1490,34.3,9,195,7.6,7.4,Activity (Heart [10]): -19.8%; Activity (Heart [11]): -21.5%
COc1ccc(C(=O)N[C@@H]2CCC[C@@H]3CCN(C)C[C@@H]32)cc1OC (mixture of isomers),,1770,17.6,10.4,199,8.9,7,Activity (Heart [12]): -16.9%; Activity (Heart [13]): -9.71%
COc1ccc(C(=O)N[C@@H]2CCC[C@@H]3CCN(C)C[C@H]32)cc1OC (mixture of isomers),8.89,1600,27.1,18.9,164,9.8,16.8,Activity (Heart [12]): -20.2%; Activity (Heart [13]): -13.8%
COc1cc(C(=O)N[C@@H]2CCC[C@@H]3CCN(C)C[C@@H]32)cc(OC)c1OC (mixture of isomers),9.02,1170,23.8,14.2,160,7.3,8.1,Activity (Heart [14]): -7%; Activity (Heart [15]): -9.8%
CN1CC[C@H]2CCC[C@@H](NC(=O)c3ccc(Cl)cc3)[C@H]2C1 (mixture of isomers),,909,43.2,9.3,209,4.4,6.7,Activity (Heart [16]): -28.5%; Activity (Heart [17]): -13.1%
CN1CC[C@H]2CCC[C@@H](NC(=O)c3ccc(Cl)cc3)[C@@H]2C1 (mixture of isomers),8.83,952,54.4,12.4,200,4.8,8.2,Activity (Heart [16]): -20%; Activity (Heart [17]): -57.4%
CN1CC[C@H]2CCC[C@@H](NC(=O)c3ccc(Cl)c(Cl)c3)[C@H]2C1 (mixture of isomers),9.05,712,60.6,25.1,73,9.7,20.1,Activity (Heart [18]): -21.7%; Activity (Heart [19]): -34.1%
COc1cc(C(=O)O[C@@H]2CCC[C@@H]3CCN(C)C[C@@H]32)cc(OC)c1OC (mixture of isomers),8.91,421,70.7,38.2,162,2.6,21.2,Activity (Heart [20]): -32.3%; Activity (Homo sapiens [21]): Toxic; Activity (Heart [22]): -53.2%
CN1CC[C@H]2CCC[C@@H](OC(=O)c3ccc(Cl)cc3)[C@H]2C1 (mixture of isomers),8.9,1200,86.5,43.7,257,4.7,13.7,Activity (Heart [23]): -48.6%; Activity (Heart [24]): -53.3%; Activity (Heart [25]): Dose-dependent effect; Activity (Heart [26]): -52.3%; Activity (Heart [27]): -32.2%; Activity (Homo sapiens [21]): Toxic
CN1CC[C@H]2CCC[C@@H](OC(=O)c3ccc(Cl)cc3)[C@@H]2C1 (mixture of isomers),8.75,757,84.7,42.7,146,5.2,17.4,Activity (Heart [24]): -55.8%; Activity (Heart [26]): -60.5%; Activity (Homo sapiens [21]): Toxic
CN1CC[C@H]2CCC[C@@H](NS(=O)(=O)c3ccccc3)[C@H]2C1 (mixture of isomers),9.17,1460,30.4,17.7,282,5.2,14.9,
CN1CC[C@H]2CCC[C@@H](NS(=O)(=O)c3ccccc3)[C@@H]2C1 (mixture of isomers),8.87,1113,37.1,20.4,347,3.3,11.9,
C=C[C@H]1C[N@@]2CC[C@H]1C[C@@H]2[C@@H](O)c1ccnc2ccc(OC)cc12 [QUINIDINE],,533 uM/L,,,,,,
C=C[C@H]1CN2CC[C@H]1C[C@@H]2[C@@H](O)c1ccnc2ccc(OC)cc12 [QUINIDINE],,,,,160,,,Activity (Heart [28]): -28.6%; Activity (Heart [29]): -22.8%; Activity (Heart [30]): -36.3%; Activity (Heart [25]): Dose-dependent effect; Activity (Heart [31]): -13.3%; Activity (Heart [32]): -36.1%; Activity (Heart [33]): -18.8%

# Source: ChEMBL document CHEMBL3272033, “Physicochemical and pharmacological studies of some 8-substituted decahydroisoquinolines” (J Med Chem, 1976)
